From ChEMBL document CHEMBL2177084, “Discovery of salermide-related sirtuin inhibitors: binding mode studies and antiproliferative effects in cancer cells including cancer stem cells” (J Med Chem, 2012)
The source made the active and inactive calls. No cut-off for these calls is given here.

Experiments:
MOLT-4 [1] = assay: Antiproliferative activity against human MOLT4 cells at 100 uM after 24 to 72 hrs by MTT assay; type: functional, cell-based
Summary of the method: (§1)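 Cells exposed to compound for 24, 48 and 72 h; growth inhibition read by MTT and expressed as percentage antiproliferative activity.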

U-937 [2] = assay: Induction of apoptosis in human U937 cells at 50 uM after 45 hrs by flow cytometry; type: functional, cell-based
Summary of the method: (§2)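 Apoptosis was taken as the pre-G1 peak after propidium iodide staining in hypotonic citrate/Triton buffer (30 min, dark) and flow cytometry. Triplicate experiments.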

MOLT-4 [3] = assay: Antiproliferative activity against human MOLT4 cells at 100 uM by MTT assay; type: functional, cell-based; settings: TDE = time-dependent effect; summary of the method: as §1
U-937 [4] = assay: Induction of apoptosis in human U937 cells at 5 uM after 45 hrs by flow cytometry; type: functional, cell-based; summary of the method: as §2
[5] = molecular target: T1, NAD-dependent protein deacetylase sirtuin-1 (Homo sapiens) (UniProt Q96EB6); assay: (§3) Inhibition of human N-terminal GST-tagged SIRT1 expressed in Escherichia coli using Arg-His- Lys-Lys(Ac) as substrate after 1 hr by Fluor de Lys fluorescence based assay
T1 sequence (whole entry): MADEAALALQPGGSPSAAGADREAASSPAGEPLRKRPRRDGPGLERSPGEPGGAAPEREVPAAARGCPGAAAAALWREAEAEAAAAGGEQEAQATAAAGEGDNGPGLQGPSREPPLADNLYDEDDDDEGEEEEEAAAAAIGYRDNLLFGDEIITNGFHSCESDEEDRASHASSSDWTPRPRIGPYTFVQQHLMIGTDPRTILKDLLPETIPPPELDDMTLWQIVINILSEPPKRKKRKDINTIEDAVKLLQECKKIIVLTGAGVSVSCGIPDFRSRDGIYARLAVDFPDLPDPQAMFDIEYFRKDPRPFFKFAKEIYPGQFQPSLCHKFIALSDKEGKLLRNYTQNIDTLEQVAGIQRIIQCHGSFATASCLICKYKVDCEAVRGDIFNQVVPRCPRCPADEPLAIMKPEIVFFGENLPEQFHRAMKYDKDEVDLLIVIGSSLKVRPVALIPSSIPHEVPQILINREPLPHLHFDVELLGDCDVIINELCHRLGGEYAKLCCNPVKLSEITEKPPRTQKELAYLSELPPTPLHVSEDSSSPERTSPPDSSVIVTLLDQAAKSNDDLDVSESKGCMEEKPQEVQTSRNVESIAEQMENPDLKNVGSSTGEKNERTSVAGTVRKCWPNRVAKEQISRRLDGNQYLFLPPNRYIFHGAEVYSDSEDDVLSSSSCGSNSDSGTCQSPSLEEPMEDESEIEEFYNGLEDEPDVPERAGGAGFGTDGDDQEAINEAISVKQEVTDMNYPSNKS
Summary of the method: (§4)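 Recombinant full-length human sirtuin expressed in E. coli was incubated 1 h at 37 °C with p53-derived AMC-conjugated acetyl-peptide (SIRT1: Arg-His-Lys-Lys(Ac); SIRT2: Gln-Pro-Lys-Lys(Ac); […]) and NAD+ ([…]). The reaction was stopped and developed with developer containing 2 mM nicotinamide, and fluorescence read at ex 360/em 460 nm. Compound fluorescence was subtracted using an enzyme-free counter assay. Triplicate.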

[6] = Cytotoxicity against human 30PT cells after 72 hrs by celltiter-glo luminescent assay; type: functional
Summary of the method: (§5)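 Patient-derived CSC spheroids were dissociated, plated at 2000–3000 viable cells, and held 24 h at 37 °C in 5% CO2. They were then treated 72 h with eight 1:3 serial dilutions (0.023–50 μM), with 0.1% DMSO as control, in triplicate. Viability was read by CellTiter-Glo luminescence relative to DMSO, and CC50 was obtained by 4-parameter logistic fit (mean of three experiments).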

U-937 [7] = assay: Cell cycle arrest in human U937 cells at 25 uM after 40 hrs by flow cytometry; type: functional, cell-based
[8] = Cytotoxicity against human CRO cells at 50 uM after 72 hrs by celltiter-glo luminescent assay; type: functional; summary of the method: as §5
[9] = (§6) Cytotoxicity against human CRC 1.1 cells at 50 uM after 72 hrs by celltiter-glo luminescent assay; type: functional; summary of the method: as §5
U-937 [10] = assay: Granulocytic differentiation in human U937 cells assessed as increase of CD11c cells at 25 uM after 40 hrs by FACS analysis relative to control; type: functional
Summary of the method: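 U937 cells treated 40 h at 25 μM, then stained with PE-conjugated anti-CD11c (PE mouse IgG1 as isotype control) for 30 min at 4 °C in the dark. Cells were washed in PBS and taken up in PBS with 0.25 μg/mL propidium iodide. Differentiation = CD11c-positive cells minus PI-positive dead cells, by FACS.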

U-937 [11] = assay: Induction of apoptosis in human U937 cells after 45 hrs by flow cytometry; type: functional; parameters: concentration or dose not given beside the values; summary of the method: as §2
MOLT-4 [12] = assay: Antiproliferative activity against human MOLT4 cells at 25 uM after 24 to 72 hrs by MTT assay; type: functional, cell-based; summary of the method: as §1
[13] = Cytotoxicity against human CRC 1.1 cells after 72 hrs by celltiter-glo luminescent assay; type: functional; summary of the method: as §5
[14] = Cytotoxicity against human 30P cells after 72 hrs by celltiter-glo luminescent assay; type: functional; summary of the method: as §5
U-937 [15] = assay: Cell cycle arrest in human U937 cells assessed as accumulation at G1 phase at 25 uM after 40 hrs by flow cytometry; type: functional, cell-based
U-937 [16] = assay: Cell cycle arrest in human U937 cells assessed as accumulation at S phase at 25 uM after 40 hrs by flow cytometry; type: functional, cell-based
[17] = molecular target: T2, NAD-dependent protein deacetylase sirtuin-1 (Homo sapiens, UniProt Q96EB6); assay: as §3; summary of the method: as §4
T2 sequence (Q96EB6 whole entry): T1 sequence (whole entry)

[18] = Cytotoxicity against human CRO cells after 72 hrs by celltiter-glo luminescent assay; type: functional; summary of the method: as §5
RKO [19] = assay: Antiproliferative activity against human RKO cells at 50 uM after 24 to 72 hrs by MTT assay; type: functional, cell-based; summary of the method: as §1
MDA-MB-231 [20] = assay: Antiproliferative activity against human MDA-MB-231 cells at 50 uM after 24 to 72 hrs by MTT assay; type: functional, cell-based; summary of the method: as §1
MOLT-4 [21] = assay: Antiproliferative activity against human MOLT4 cells at 50 uM after 24 to 72 hrs by MTT assay; type: functional, cell-based; summary of the method: as §1
[22] = Cytotoxicity against human 30P cells at 50 uM after 72 hrs by celltiter-glo luminescent assay; type: functional; summary of the method: as §5
[23] = Cytotoxicity against human 30PT cells at 50 uM after 72 hrs by celltiter-glo luminescent assay; type: functional; summary of the method: as §5
Homo sapiens = organism: Homo sapiens; assay: as §6; type: functional; summary of the method: as §5
RKO [24] = assay: Antiproliferative activity against human RKO cells at 25 uM after 24 to 72 hrs by MTT assay; type: functional, cell-based; summary of the method: as §1
MDA-MB-231 [25] = assay: Antiproliferative activity against human MDA-MB-231 cells at 25 uM after 24 to 72 hrs by MTT assay; type: functional, cell-based; summary of the method: as §1
[26] = in the assay text read “40 hrs” for “45 hrs”
[27] = in the assay text read “after 40 hrs” for “after 45 hrs”

Row | Compound | Activity (MOLT-4 [1]) | Activity (U-937 [2]) | Activity (U-937 [4]) | Activity (MOLT-4 [12]) | Activity (U-937 [11]; [27]) | other results
1 | CC(C[S+]([O-])c1ccc(/N=C/c2c(O)ccc3ccccc23)cc1)c1ccccc1 (configuration not stated) | Active | Active | inactive | – | – | Activity (MOLT-4 [3]): tde
2 | CC(NS(=O)(=O)c1ccccc1/N=C/c1c(O)ccc2ccccc12)c1ccccc1 (configuration not stated) | Active | Active | inactive | – | – | inhibition [5]: Active
3 | N#C/C(=C\c1ccc(-c2cc(Cl)ccc2Cl)o1)C(=O)Nc1cccc2ncccc12 | – | – | – | – | – | CC50 [6]: 9.6 µM; Activity (U-937 [7]): inactive; inhibition at 50 µM [8]: 50%; inhibition at 50 µM [9]: 50%; Activity (U-937 [10]): inactive; Activity (U-937 [11]; [26]): inactive
4 | CC(CSc1ccccc1/N=C/c1c(O)ccc2ccccc12)c1ccccc1 (configuration not stated) | – | Active | inactive | Active | – | –
5 | CC(NS(=O)(=O)c1ccc(/N=C/c2c(O)ccc3ccccc23)cc1)c1ccccc1 (configuration not stated) | Active | Active | inactive | – | – | –
6 | CC(CS(=O)(=O)c1ccc(/N=C/c2c(O)ccc3ccccc23)cc1)c1ccccc1 (configuration not stated) | Active | Active | inactive | – | – | CC50 [13]: 34 µM; inhibition [5]: Active; CC50 [14]: 30.2 µM; Activity (U-937 [15]): Active
7 | CC(NS(=O)(=O)c1cccc(/N=C/c2c(O)ccc3ccccc23)c1)c1ccccc1 (configuration not stated) | – | Active | inactive | – | – | Activity (U-937 [16]): Active
8 | CC(NC(=O)c1ccc(/N=C/c2c(O)ccc3ccccc23)cc1)c1ccccc1 (configuration not stated) | Active | Active | inactive | Active | 47% | inhibition [5]: Active; Activity (MOLT-4 [3]): tde; Activity (U-937 [15]): Active
9 | CC(CSc1ccc(/N=C/c2c(O)ccc3ccccc23)cc1)c1ccccc1 (configuration not stated) | Active | Active | inactive | – | 90% | –
10 | CC(C[S+]([O-])c1cccc(/N=C/c2c(O)ccc3ccccc23)c1)c1ccccc1 (configuration not stated) | Active | Active | inactive | Active | – | CC50 [13]: 23.4 µM; IC50 [17]: 40.3 µM; CC50 [14]: 35 µM
11 | CC(CSc1cccc(/N=C/c2c(O)ccc3ccccc23)c1)c1ccccc1 (configuration not stated) | – | Active | inactive | Active | – | CC50 [13]: 20 µM; CC50 [18]: 14.5 µM; CC50 [6]: 15.6 µM; Activity (RKO [19]): Active; Activity (MDA-MB-231 [20]): Active; CC50 [14]: 15.5 µM; Activity (MOLT-4 [21]): Active
12 | CC(C[S+]([O-])c1ccccc1/N=C/c1c(O)ccc2ccccc12)c1ccccc1 (configuration not stated) | Active | Active | inactive | Active | – | inhibition at 50 µM [8]: 33%; inhibition at 50 µM [9]: 46%; inhibition at 50 µM [22]: 42%; Activity (MOLT-4 [3]): tde; inhibition at 50 µM [23]: 39%
13 | CC(NC(=O)c1ccccc1/N=C/c1c(O)ccc2ccccc12)c1ccccc1 (configuration not stated) [SIRTINOL] | – | Active | inactive | – | 47% | inhibition [5]: Active
14 | NC(=O)C1CCCc2c1[nH]c1ccc(Cl)cc21 (configuration not stated) | – | – | – | – | – | Activity (U-937 [7]): inactive; inhibition at 50 µM [8]: 20%; inhibition (Homo sapiens): inactive; inhibition at 50 µM [22]: 10%; Activity (U-937 [10]): inactive; inhibition at 50 µM [23]: 20%; Activity (U-937 [11]; [26]): inactive
15 | CC(C(=O)Nc1ccccc1/N=C/c1c(O)ccc2ccccc12)c1ccccc1 (configuration not stated) | – | Active | inactive | – | – | Activity (U-937 [16]): Active
16 | CC(C(=O)Nc1ccc(/N=C/c2c(O)ccc3ccccc23)cc1)c1ccccc1 (configuration not stated) | Active | Active | inactive | – | 70% | IC50 [17]: 40.9 µM; Activity (MOLT-4 [3]): tde; Activity (U-937 [15]): Active
17 | CC(C(=O)Nc1cccc(/N=C/c2c(O)ccc3ccccc23)c1)c1ccccc1 (configuration not stated) [SALERMIDE] | Active | Active | inactive | Active | 70% | CC50 [13]: 9.7 µM; CC50 [18]: 6.7 µM; CC50 [6]: 36.5 µM; Activity (RKO [19]): Active; Activity (MDA-MB-231 [20]): Active; CC50 [14]: 41 µM; Activity (MOLT-4 [3]): tde; Activity (RKO [24]): Active; Activity (MDA-MB-231 [25]): Active; Activity (MOLT-4 [21]): Active; Activity (U-937 [15]): Active
18 | CC(NC(=O)c1cccc(/N=C/c2c(O)ccc3ccccc23)c1)c1ccccc1 (configuration not stated) | – | Active | inactive | – | 47% | inhibition [5]: Active; Activity (U-937 [15]): Active
19 | CC(CS(=O)(=O)c1cccc(/N=C/c2c(O)ccc3ccccc23)c1)c1ccccc1 (configuration not stated) | – | Active | inactive | – | – | –
